From PubChem BioAssay
thrombin 1536: human alpha-thrombin inhibitors, primary screen, counter-screen for coagulation protease inhibitor project, biochemical, 1536-well, fluorogenic AMC substrate; inhibition, % at 5 µM; Boc-VPR-AMC fluorogenic substrate cleavage; actives 0.26% (n = 220,000);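 active = inhibition at or above 40%; inactive = inhibition below 40%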;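 note: 0% = enzyme with no compound and 100% = wells without enzyme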
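System: human alpha-thrombin protein; Compound dosing: one concentration per compound, 5 µM, with 0.2% DMSO; Timing: reaction at room temperature; Technique: AMC fluorescence, 355/460 nm; Controls: enzyme without compound as high, wells lacking enzyme as low.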
PERK inh: block of dimerizer-induced PERK translation repression, primary screen, PERK inhibitor project, CHO PERK-DD cells, SEAP luminescence, HTS | CHO PERK-DD fusion, SEAP luminescence translation reporter | AID 1416, 2008 | actives 0.17% (n = 220,000) | inhibition, % at 5.6 µM;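 active = inhibition above the mean inhibition of all tested compounds plus 3 SD, set separately per screening campaign, cut at about 2.9% in these data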;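 note: PERK kinase domain activated by AP20187 dimerizer at 100 nM; 0% = DMSO with dimerizer and 100% = rapamycin at 8.4 µM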
KLK5 inh: human KLK5 protease inhibitors, primary screen, biochemical, 1536-well. Kallikrein-5 (Homo sapiens), Q9Y337. recombinant hK5, fluorogenic AMC substrate cleavage. inhibition, % at 5 µM. actives 0.59% (n = 210,000). AID 873, 2007;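 active = inhibition of 40% or more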;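 note: 0% = enzyme controls without compound and 100% = no-enzyme blanks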
FXIa inh 1536: human FXIa protease inhibitors, primary screen, biochemical, 1536-well | AID 798, 2007 | actives 0.14% (n = 220,000) | purified FXIa, Boc-Glu-Ala-Arg-AMC fluorogenic substrate | inhibition, % at 5 µM;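 active = inhibition of at least 40%; inactive = inhibition below 40%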;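 note: fluorescence of freed AMC excited at 355 nm; 0% = enzyme without compound and 100% = no enzyme blank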
FXIIa inh: human FXIIa protease inhibitors, primary screen, biochemical, 1536-well; Coagulation factor XII (Homo sapiens), P00748; purified FXIIa, Boc-QGR-AMC fluorogenic substrate, 2 h; inhibition, % at 5 µM; actives 0.3% (n = 220,000); in the data active = inhibition above about 40%;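 note: 0% = enzyme with no compound and 100% = blank without enzyme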
Furin inhibitor: human furin inhibitors, primary screen, biochemical, fluorescence intensity | actives 0.061% (n = 220,000) | inhibition, % at 20 µM or 30 µM | P09958 | purified furin, fluorogenic substrate cleavage; in the data active = inhibition above about 25%
Target sequence (P09958 108-714 limits assumed): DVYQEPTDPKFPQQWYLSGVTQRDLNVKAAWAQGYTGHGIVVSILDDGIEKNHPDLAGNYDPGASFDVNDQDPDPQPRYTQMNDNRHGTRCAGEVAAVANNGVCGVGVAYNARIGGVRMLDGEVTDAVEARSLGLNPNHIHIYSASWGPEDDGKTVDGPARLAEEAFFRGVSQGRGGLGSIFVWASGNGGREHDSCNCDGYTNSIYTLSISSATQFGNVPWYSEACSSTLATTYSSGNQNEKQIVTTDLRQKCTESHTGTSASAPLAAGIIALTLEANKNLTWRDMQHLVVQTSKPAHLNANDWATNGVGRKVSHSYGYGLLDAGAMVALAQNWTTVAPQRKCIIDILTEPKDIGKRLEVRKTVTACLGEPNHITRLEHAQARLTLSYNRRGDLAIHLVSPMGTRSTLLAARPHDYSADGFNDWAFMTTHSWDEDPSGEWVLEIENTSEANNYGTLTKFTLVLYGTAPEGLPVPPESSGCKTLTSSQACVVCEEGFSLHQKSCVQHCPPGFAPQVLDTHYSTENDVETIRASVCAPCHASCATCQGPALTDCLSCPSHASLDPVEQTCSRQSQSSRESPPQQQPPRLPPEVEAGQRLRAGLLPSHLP
* hit, by the source's call; nt = not tested or not shown. Rows were chosen to be rich in hits. Some 1.2% of all compounds tested hit in one or more screens of this group.

SMILES | thrombin 1536 | PERK inh | KLK5 inh | FXIa inh 1536 | FXIIa inh | Furin inhibitor
COc1ccccc1CC(=O)NCc1csc(-c2cccs2)n1 | 11 | -1 | 9 | 47* | 45* | -3
CCOc1cc(/C=C(/C#N)C(=O)Nc2ccc(O)cc2)cc(Br)c1O | 1 | 1 | -7 | 4 | 13 | -6
COc1cc(/C=c2\s/c(=C\C(=O)C(C)(C)C)[nH]c2=O)cc(OC)c1OC | 34 | -2 | 47* | 35 | 29 | 3
CNC(=S)N/N=C(\C)c1ccc(C(C)(C)C)cc1 | 7 | 0 | 49* | 7 | 19 | -11
COCCCNC(=O)/C(=C\c1cccn1C)NC(=O)c1cccs1 | 50* | -1 | 16 | 15 | 15 | 24
CCOc1ccc(N(Cc2ccccc2F)C2=NC3CS(=O)(=O)CC3S2)cc1 (stereo not given) | 9 | -1 | 45* | 29 | 21 | -3
CCOC(=O)C1(Cc2ccc(OC)cc2)CCN(C(=O)CN2CCCCC2=O)CC1 | -1 | 2 | nt | 1 | 7 | -20
OCCC1CN(Cc2cccc3c2OCO3)CCN1C1CCCCC1 (stereo not given) | -8 | 0 | nt | -1 | 6 | -19
Cc1cc(C)nc(Oc2ccc([N+](=O)[O-])cc2)n1 | -2 | 1 | -7 | -3 | -1 | -15
Cc1ccc(OCc2nnc(SCC(=O)c3ccccc3)n2Cc2ccco2)cc1 | 0 | -1 | 5 | 9 | 12 | -3
Cc1ccc2[nH]c(=O)c(CN(CCCN3CCOCC3)C(=O)Nc3ccc(Cl)cc3)cc2c1 | 5 | 1 | -2 | -1 | 5 | -12
COCCn1cc(C(=O)c2ccccc2OCC(=O)Nc2cc(C)on2)cc(C#N)c1=O | 24 | 0 | 42* | 6 | 4 | -6
CC1(C)C2CC=C(/C=N/n3cnnc3)C1C2 (stereo not given) | 2 | -1 | 3 | 17 | 49* | -10
CC1CCN(S(=O)(=O)c2ccc3nc(-c4ccccn4)cc(C(=O)NCCN(C)Cc4ccccc4)c3c2)CC1 | 34 | 0 | 18 | 30 | 66* | -13
CCC(=O)n1nc(-c2cccnc2)nc1NCc1cccs1 | 100* | 0 | 2 | 2 | 11 | -23
O=C(COc1ccccc1C(=O)O)Nc1nc2ccc([N+](=O)[O-])cc2s1 | -15 | 2 | -2 | 0 | 3 | -18
O=C(CSC1=NCCS1)Nc1cccc(F)c1 | -6 | 0 | -288 | -2 | 6 | -31
CCN(CC)S(=O)(=O)c1ccc(O)c(C(=O)OCC(=O)Nc2ccc(OC(F)(F)F)cc2)c1 | -10 | 1 | -3 | -2 | 4 | -20
COc1ccc(C(=O)NCc2nnc(SCC(=O)Nc3ccccc3OC)n2C)cc1 | -2 | 0 | 4 | -1 | 9 | -18
COc1cccc(-c2noc(-c3ccoc3C)n2)c1 | -1 | 3.1* | nt | 1 | 10 | -17
CCc1cccc(NC(=O)Cc2ccc([N+](=O)[O-])cc2)c1 | 29 | 0 | 52* | 41* | 23 | -7
COc1ccccc1OCCCC(=O)Nc1nccs1 | -10 | 1 | 8 | -3 | 2 | -19
CCCNC(=O)CSC1=N/C(=C/c2ccc(F)cc2)C(=O)N1CC | -5 | 1 | -7 | 4 | 9 | -10
O=C(O)c1cc(/C=N\O)ccc1OCc1ccccc1 | 8 | 1 | 51* | 3 | 2 | -24
O=C(O)CSc1nnc(-c2cccc(S(=O)(=O)N3CCOCC3)c2)n1-c1cccc(Cl)c1 | 4 | 2 | 9 | 4 | 11 | -10
CCOC(=O)c1[nH]c2cc(OC)c(OC)cc2c1NC(=O)CN1CCN(c2ccc(OC)cc2)C(C)C1 (stereo not given) | -4 | -3 | -28 | 2 | 2 | -23
CC(C)N(C)CCOC(=O)/C=C/c1ccccc1 | 6 | 0 | 41* | -4 | 15 | -16
